Reference: ChEMBL document CHEMBL2417474, “Synthesis, antiproliferative and anti-inflammatory activities of some novel 6-aryl-2-(p-(methanesulfonyl)phenyl)-4,5-dihydropyridazi-3(2H)-ones” (Eur J Med Chem, 2013)

Tests used:
SF-268 = assay: Growth inhibition of human SF268 cells assessed as cell growth at 10 uM after 48 hrs by sulforhodamine B assay; format: functional; details: SF-268, 48 h, read-out: Activity
CCRF-CEM = assay: Growth inhibition of human CCRF-CEM cells after 48 hrs by sulforhodamine B assay; format: functional, cell-based
Outline: (§1)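 NCI 60-cell-line panel grown in RPMI-type medium with 5% fetal calf serum and 2 mM L-glutamine. Cells preincubated 24 h, then exposed continuously for 48 h to compound in DMSO at 10^-4 to 10^-8 M (five 10-fold levels). Growth read by SRB protein stain. GI50 is the concentration giving a 50% reduction in net protein increase relative to control cells.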

PC-3 = assay: Growth inhibition of human PC3 cells after 48 hrs by sulforhodamine B assay; format: functional; details: PC-3, 48 h
Outline: (§2)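 NCI 60-cell-line panel. Cells were grown in medium with 5% fetal calf serum and 2 mM L-glutamine, then preincubated 24 h in plates. Compounds were added from DMSO at five 10-fold concentrations from 100 to 0.01 µM and left on cells continuously for 48 h. Cell growth was read by sulforhodamine B protein stain. GI50 is the concentration that halves net protein increase relative to control cells.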

UO-31 = assay: Growth inhibition of human UO31 cells assessed as cell growth at 10 uM after 48 hrs by sulforhodamine B assay; format: functional; details: UO-31, 48 h, read-out: Activity
Outline: (§3)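 Single-dose NCI screen. Tumor lines were cultured in medium with 5% fetal calf serum and 2 mM L-glutamine, preincubated 24 h, then given compound in DMSO. After 48 h continuous exposure, cell growth was estimated by sulforhodamine B protein assay.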

Malme-3M = assay: Growth inhibition of human MALME-3M cells after 48 hrs by sulforhodamine B assay; format: functional; details: for CC50: read-out: LC50 (the source's name); outline: as §1
NCI-H226 = assay: Growth inhibition of human NCI-H226 cells assessed as cell growth at 10 uM after 48 hrs by sulforhodamine B assay; format: functional; details: NCI-H226, 48 h, read-out: Activity
COLO 205 = assay: Growth inhibition of human COLO205 cells after 48 hrs by sulforhodamine B assay; format: functional; details: COLO 205, 48 h; for CC50: read-out: LC50 (the source's name); outline: as §1
NCI-H460 = assay: Growth inhibition of human NCI-H460 cells after 48 hrs by sulforhodamine B assay; format: functional; details: NCI-H460, 48 h; for CC50: read-out: LC50 (the source's name); outline: as §2
RPMI-8226 = assay: Growth inhibition of human RPMI8226 cells after 48 hrs by sulforhodamine B assay; format: functional; details: RPMI-8226, 48 h; for CC50: read-out: LC50 (the source's name); outline: as §2
BT-549 = assay: Growth inhibition of human BT549 cells assessed as cell growth at 10 uM after 48 hrs by sulforhodamine B assay; format: functional; details: BT-549, 48 h, read-out: Activity
RXF 393 = assay: Growth inhibition of human RXF393 cells after 48 hrs by sulforhodamine B assay; format: functional; details: RXF 393, 48 h; outline: as §2
SK-MEL-2 = assay: Growth inhibition of human SK-MEL-2 cells assessed as cell growth at 10 uM after 48 hrs by sulforhodamine B assay; format: functional; details: SK-MEL-2, 48 h, read-out: Activity
HT-29 = assay: Growth inhibition of human HT-29 cells assessed as cell growth at 10 uM after 48 hrs by sulforhodamine B assay; format: functional; details: HT-29, 48 h, read-out: Activity
HOP-62 = assay: Growth inhibition of human HOP62 cells after 48 hrs by sulforhodamine B assay; format: functional; details: HOP-62, 48 h; for CC50: read-out: LC50 (the source's name); outline: as §1
NCI-H522 = assay: Growth inhibition of human NCI-H522 cells assessed as cell growth at 10 uM after 48 hrs by sulforhodamine B assay; format: functional; details: NCI-H522, 48 h, read-out: Activity
[1] = Growth inhibition of human NCI-ADR-RES cells after 48 hrs by sulforhodamine B assay; format: functional; outline: as §2
OVCAR-5 = assay: Growth inhibition of human OVCAR5 cells assessed as cell growth at 10 uM after 48 hrs by sulforhodamine B assay; format: functional; details: OVCAR-5, 48 h, read-out: Activity
[2] = Growth inhibition of human HCC2998 cells assessed as cell growth at 10 uM after 48 hrs by sulforhodamine B assay; format: functional; details: HCC 2998, 48 h, read-out: Activity
SR = assay: Growth inhibition of human SR cells assessed as cell growth at 10 uM after 48 hrs by sulforhodamine B assay; format: functional; details: read-out: Activity; outline: as §3
KM12 = assay: Growth inhibition of human KM12 cells assessed as cell growth at 10 uM after 48 hrs by sulforhodamine B assay; format: functional; details: KM12, 48 h, read-out: Activity
SW-620 = assay: Growth inhibition of human SW620 cells after 48 hrs by sulforhodamine B assay; format: functional; details: SW-620, 48 h; for CC50: read-out: LC50 (the source's name)
Outline: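 NCI 60-line panel. Cells were grown in medium with 5% fetal calf serum and 2 mM L-glutamine and preincubated 24 h in plates. Compound in DMSO was added at 10^-4 to 10^-8 M (five 10-fold levels), with continuous exposure for 48 h. Growth was read by SRB protein staining. GI50 is the concentration giving 50% reduction in net protein increase versus control cells.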

TK-10 = assay: Growth inhibition of human TK10 cells assessed as cell growth at 10 uM after 48 hrs by sulforhodamine B assay; format: functional; details: TK-10, 48 h, read-out: Activity; outline: as §3
MDA-MB-468 [3] = assay: Growth inhibition of human MDA-MB-468 cells assessed as cell growth at 10 uM after 48 hrs by sulforhodamine B assay; format: functional; details: MDA-MB-468, 48 h, read-out: Activity
[4] = Growth inhibition of human HCC2998 cells after 48 hrs by sulforhodamine B assay; format: functional; details: HCC 2998, 48 h; for CC50: read-out: LC50 (the source's name); outline: as §1
SF-539 = assay: Growth inhibition of human SF539 cells after 48 hrs by sulforhodamine B assay; format: functional; details: SF-539, 48 h; for CC50: read-out: LC50 (the source's name); outline: as §2
SN12C = assay: Growth inhibition of human SN12C cells after 48 hrs by sulforhodamine B assay; format: functional
Outline: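 Part of the NCI 60-cell-line panel. Cells were grown in 1640 medium with 5% fetal calf serum and 2 mM L-glutamine, then preincubated 24 h before compound was added. Compounds in DMSO were tested at five concentrations (100, 10, 1, 0.1, 0.01 µM) with 48 h continuous exposure. Read-out was SRB protein staining; GI50 is the concentration halving the net protein increase versus control.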

A549 = assay: Growth inhibition of human A549/ATCC cells after 48 hrs by sulforhodamine B assay; format: functional; details: A549, 48 h; for CC50: read-out: LC50 (the source's name); outline: as §1
MDA-MB-468 [5] = assay: Growth inhibition of human MDA-MB-468 cells after 48 hrs by sulforhodamine B assay; format: functional; details: MDA-MB-468, 48 h; outline: as §2

## Cc1cc(O)ccc1C1=NN(c2ccc(S(C)(=O)=O)cc2)C(=O)CC1
SF-268
  growth at 10 µM: 80.3%
CCRF-CEM
  GI50: 9.09 µM
  TGI: > 100 µM
CCRF-CEM; read-out: LC50 (the source's name)
  CC50: > 100 µM
PC-3
  GI50: 14.8 µM
  LC50: > 100 µM
  TGI: > 100 µM
UO-31
  growth at 10 µM: 48.8%
Malme-3M
  GI50: 5.37 µM
  TGI: > 100 µM
  CC50: > 100 µM
NCI-H226
  growth at 10 µM: 93.3%
COLO 205
  GI50: 6.62 µM
  TGI: 74.4 µM
  CC50: > 100 µM
NCI-H460
  GI50: 3.87 µM
  TGI: > 100 µM
  CC50: > 100 µM
RPMI-8226
  GI50: 25.6 µM
  TGI: > 100 µM
  CC50: > 100 µM
BT-549
  growth at 10 µM: 58.2%
RXF 393
  GI50: 12.8 µM
  LC50 (50% lethal concentration): > 100 µM
  TGI: > 100 µM
SK-MEL-2
  growth at 10 µM: 68.7%
HT-29
  growth at 10 µM: 38.9%
HOP-62
  GI50: 9.07 µM
  TGI: > 100 µM
  CC50: > 100 µM
NCI-H522
  growth at 10 µM: 2.39%
[1]
  GI50: 3.26 µM
  LC50: > 100 µM
  TGI: > 100 µM
OVCAR-5
  growth at 10 µM: 98%
[2]
  growth at 10 µM: 78.6%
SR
  growth at 10 µM: 12.3%
KM12
  growth at 10 µM: 47.6%
SW-620
  GI50: 3.32 µM
  TGI: > 100 µM
  CC50: > 100 µM
TK-10
  growth at 10 µM: 105%
MDA-MB-468 [3]
  growth at 10 µM: 103%
[4]
  GI50: 46.7 µM
  TGI: > 100 µM
  CC50: > 100 µM
SF-539
  GI50: 13.2 µM
  TGI: > 100 µM
  CC50: > 100 µM
SN12C
  GI50: 7.18 µM
  LC50: > 100 µM
  TGI: > 100 µM
A549
  GI50: 6.2 µM
  TGI: > 100 µM
  CC50: > 100 µM
MDA-MB-468 [5]
  GI50: 11 µM
  LC50 (concentration killing 50% of cells): > 100 µM
  TGI: 44.3 µM

## Cc1ccc(C2=NN(c3ccc(S(C)(=O)=O)cc3)C(=O)CC2)cc1
SF-268
  growth at 10 µM: 55.2%
CCRF-CEM
  GI50: 1.16 µM
  IC50: > 100 µM
  TGI: > 100 µM
PC-3
  GI50: 1.43 µM
  LC50: > 100 µM
  TGI: > 100 µM
UO-31
  growth at 10 µM: 41.1%
Malme-3M
  TGI: > 100 µM
  CC50: > 100 µM
NCI-H226
  growth at 10 µM: 77.6%
COLO 205
  GI50: 0.52 µM
  TGI: 6.07 µM
  CC50: > 100 µM
NCI-H460
  GI50: 0.38 µM
  TGI: > 100 µM
  CC50: > 100 µM
RPMI-8226
  GI50: 2.78 µM
  TGI: > 100 µM
  CC50: > 100 µM
BT-549
  growth at 10 µM: 11.3%
RXF 393
  GI50: 0.63 µM
  LC50 (50% lethal concentration): > 100 µM
  TGI: 6.8 µM
SK-MEL-2
  growth at 10 µM: 6.35%
HT-29
  growth at 10 µM: 11.1%
HOP-62
  GI50: 1.3 µM
  TGI: > 100 µM
  CC50: > 100 µM
NCI-H522
  growth at 10 µM: 12.8%
[1]
  GI50: 0.27 µM
  LC50: > 100 µM
OVCAR-5
  growth at 10 µM: 53.1%
[2]
  growth at 10 µM: 47.2%
SR
  growth at 10 µM: 4.47%
KM12
  growth at 10 µM: 35%
SW-620
  GI50: 0.34 µM
  TGI: > 100 µM
  CC50: > 100 µM
TK-10
  growth at 10 µM: 67%
MDA-MB-468 [3]
  growth at 10 µM: 23.9%
[4]
  GI50: 2.75 µM
  TGI: > 100 µM
  CC50: > 100 µM
SF-539
  GI50: 1.02 µM
  TGI: 17.4 µM
  CC50: > 100 µM
SN12C
  LC50: > 100 µM
A549
  GI50: 0.52 µM
  TGI: > 100 µM
  CC50: > 100 µM
MDA-MB-468 [5]
  GI50: 1.23 µM
  LC50 (concentration killing 50% of cells): > 100 µM
  TGI: 4.86 µM
